For one assay, the species on record is Homo sapiens. The assay can be described thus: Inhibition of human recombinant TTR Y78F mutant-mediated fibrillogenesis at 40 uM after 30 mins by turbidimetric assay relative to control. In short, it runs like this: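 Y78F TTR turbidity assay: 30 min preincubation at 37 °C with 0−40 μM compound, then pH 4.2 acetate buffer (final 0.4 mg/mL TTR, 5% DMSO). A340 was monitored for 1.5 h at 37 °C. Initial rates were fitted to v0 = A + B·exp(−C[I]). RA% is the percentage reduction in fibril formation rate at high inhibitor concentration versus no inhibitor.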

Assay [1] in a line: Inhibition of human recombinant TTR Y78F mutant-mediated fibrillogenesis after 30 mins by turbidimetric assay. In short, it runs like this: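 Recombinant TTR Y78F (4 mg/mL in 20 mM potassium phosphate, 100 mM KCl, 1 mM EDTA, pH 7.6) was preincubated 30 min at 37 °C with 0−40 μM compound (final). Acid fibrillogenesis was started with pH 4.2 acetate buffer, giving final 0.4 mg/mL TTR and 5% DMSO. A340 was read every 1 min for 1.5 h at 37 °C. IC50 came from fitting initial rates to v0 = A + B·exp(−C[I]).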

The nature of assay [2]: Binding affinity to human recombinant TTR Y78F mutant after 5 mins by isothermal titration calorimetry. In short, it runs like this: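 Recombinant human TTR Y78F (E. coli-expressed), 20−30 μM in cell, in 100 mM potassium phosphate, KCl, 1 mM EDTA, 5% (v/v) DMSO, pH 7.6, filtered and degassed 5 min. Titrant was 500 μM ligand in the same buffer. One 0.5−1 μL injection, then 1.5−2 μL injections every 150 s, 25 °C. Dilution blanks subtracted; isotherms fitted to a two identical-site model to give Kd.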

Structures are written as SMILES. A value given as a limit tells only on which side of the number the result lay.

One may read the inhibition as the share of the control response that was lost under treatment. One may read the IC50 as the concentration at which inhibition is half-maximal. For the molecule `O=C(O)Cc1cc(I)c(Oc2cc(I)c(O)c(I)c2)c(I)c1` [TETRAC], the inhibition in the assay filed under Homo sapiens was 93%. Moreover, in assay [1], the IC50 stood at 4.8 µM.

Broadly, the Kd is the concentration at which binding is half-saturated. Regarding `O=C(O)c1cc(-c2ccc(F)cc2F)cc(I)c1O`, the inhibition in the assay listed under Homo sapiens was found to be 94%. The Kd in assay [2] came out at 0.087 µM.

Regarding `CC(C(=O)O)c1ccc(-c2ccccc2)c(F)c1` (stereo not given) [FLURBIPROFEN], in the assay listed under Homo sapiens, the inhibition was found to be 35%. Further, the IC50 in assay [1] was above 100 µM.

With `CC1=C(/C=C/C(C)=C/C=C/C(C)=C/C(=O)O)C(C)(C)CCC1` [TRETINOIN], the inhibition in the assay listed under Homo sapiens turned out to be 100%. Besides, the IC50 in assay [1] stood at 8.1 µM.

`Oc1c(Cl)cc(-c2cc(Cl)c(O)c(Cl)c2)cc1Cl`: the inhibition in the assay listed under Homo sapiens is 100%. Further, the IC50 in assay [1] amounted to 2.1 µM.

For `O=C(O)c1ccccc1Nc1cc(Cl)cc(C(F)(F)F)c1`, in the assay listed under Homo sapiens, the inhibition worked out at 86%. In addition, in assay [1], the IC50 was 6 µM. Further, the Kd in assay [2] was determined as 0.086 µM.

Turning to `O=[N+]([O-])c1ccc(O)c([N+](=O)[O-])c1` [2,4-DINITROPHENOL], the inhibition in the assay filed under Homo sapiens stood at 77%. The IC50 in assay [1] stood at 20 µM.

Turning to `O=C(O)c1cc(-c2ccc(Cl)cc2Cl)ccc1O`, the inhibition in the assay filed under Homo sapiens stood at 75%. Besides, the IC50 in assay [1] was determined as 12.8 µM.

Turning to `O=C(O)c1ccccc1Nc1cc(Br)cc(C(F)(F)F)c1`, the inhibition in the assay listed under Homo sapiens is 91%. Moreover, in assay [1], the IC50 stood at 5.9 µM. Also, the Kd in assay [2] turned out to be 0.064 µM.

As for `O=C(O)c1ccccc1Nc1cc(F)cc(C(F)(F)F)c1`, the inhibition in the assay listed under Homo sapiens amounted to 91%. Further, the IC50 in assay [1] came to 6.5 µM. The Kd in assay [2] was 0.091 µM.

On to `N[C@@H](Cc1cc(I)c(Oc2cc(I)c(O)c(I)c2)c(I)c1)C(=O)O` [LEVOTHYROXINE], for which the inhibition in the assay listed under Homo sapiens amounted to 80%.

With `O=C(O)c1ccc(-c2cc(F)cc(F)c2)cc1`, in the assay filed under Homo sapiens, the inhibition was 89%. Moreover, in assay [1], the IC50 came to 10.8 µM.

Consider `O=C(O)c1cc(-c2ccc(F)cc2F)cc(F)c1O`, for which the inhibition in the assay filed under Homo sapiens turned out to be 87%. In addition, the IC50 in assay [1] worked out at 7.6 µM. Moreover, in assay [2], the dissociation constant Kd worked out at 1.12 µM.

As to `Oc1ccc(/C=C/c2cc(O)cc(O)c2)cc1` [RESVERATROL], the inhibition in the assay filed under Homo sapiens came out at 89%. Further, the IC50 in assay [1] came to 4.5 µM.

In the case of `O=C(O)c1cc(-c2ccc(F)cc2F)ccc1O` [DIFLUNISAL], the inhibition in the assay listed under Homo sapiens came out at 85%. Further, in assay [1], the IC50 came out at 18 µM. The Kd in assay [2] was determined as 1.16 µM.

With `O=C(O)c1cc(-c2ccc(F)cc2F)cc(Cl)c1O`, the inhibition in the assay listed under Homo sapiens turned out to be 89%. Also, in assay [1], the IC50 was 7.5 µM. For the same molecule, in assay [2], the Kd came out at 0.375 µM.

As for `O=C(O)c1cc(-c2ccc(F)cc2F)cc(Br)c1O`, the inhibition in the assay filed under Homo sapiens is 88%. For the same molecule, the IC50 in assay [1] was 5.6 µM. Moreover, the Kd in assay [2] came out at 0.194 µM.

With `O=C(O)Cc1ccccc1Nc1c(Cl)cccc1Cl` [DICLOFENAC], the inhibition in the assay filed under Homo sapiens was found to be 74%. In addition, the IC50 in assay [1] is 26 µM.

Consider `CC/C(=C(/CC)c1ccc(O)cc1)c1ccc(O)cc1` [DIETHYLSTILBESTROL], for which the inhibition in the assay listed under Homo sapiens was 67%. In addition, the IC50 in assay [1] was 16.6 µM.

Take `O=C(O)c1ccccc1Nc1cccc(C(F)(F)F)c1` [FLUFENAMIC ACID]: the inhibition in the assay listed under Homo sapiens came out at 89%. Moreover, the IC50 in assay [1] turned out to be 6.2 µM. The Kd in assay [2] amounted to 0.109 µM.

As to `O=C(O)c1ccccc1Nc1cc(I)cc(C(F)(F)F)c1`, the inhibition in the assay filed under Homo sapiens was 94%. In assay [1], the IC50 was 6.4 µM. Moreover, the Kd in assay [2] stood at 0.085 µM.

The record behind these values is ChEMBL document CHEMBL3085733, “Modulation of the fibrillogenesis inhibition properties of two transthyretin ligands by halogenation” (J Med Chem, 2013).
